The subject of data set [1] is Helicobacter pylori. Description: Antibacterial activity against multidrug-resistant Helicobacter pylori v1354. The format is functional. The method in brief: (§1)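 Minimum bactericidal concentration (MBC), expressed in µM, determined against H. pylori reference strain Hp 26695 and the clinical isolates v1254 and v1354. Both isolates are resistant to metronidazole and clarithromycin. Amoxicillin, clarithromycin and metronidazole served as standard antimicrobial comparators.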

The subject of data set [2] is Helicobacter pylori. Description: Inhibition of Helicobacter pylori invasion into human AGS cells at 2.5 uM after 6 hrs. Format: functional. The method in brief: (§2)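 AGS cells, untreated or treated with compound, then infected with H. pylori at MOI 50 for 6 h. Bacterial adhesion to, or invasion into, the cells was measured. Compounds tested at 2.5, 5.0 and 10.0 µM. DMSO vehicle and antibiotic controls at 2.5 µM. Values are mean ± SD of at least six independent experiments; Student's t-test against DMSO-treated cells.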

For data set [3], the system named is Helicobacter pylori. The experiment in a line: Inhibition of Helicobacter pylori-induced inflammation in human AGS cells assessed as reduction of NF-kappaB activity at 2.5 uM after 6 hrs by luciferase reporter gene assay relative to control. The format is functional. The method in brief: (§3)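 AGS cells transfected with an NF-κB luciferase reporter construct. Cells were treated with compound (2.5–10 µM) and infected with H. pylori, then luciferase expression was measured. Activity is expressed relative to DMSO-treated control. Antibiotics at 2.5 µM served as reference. Values are mean ± SD of at least three independent experiments.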

Data set [4] concerns Helicobacter pylori. The experiment in a line: Antibacterial activity against multidrug-resistant Helicobacter pylori v1254. Format: functional. The method in brief: as §1
The test system of data set [5] is Helicobacter pylori. The experiment in a line: Inhibition of Helicobacter pylori-induced inflammation in human AGS cells assessed as reduction of IL-8 production at 10 uM by ELISA. Format: functional. The method in brief:
(§4)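 IL-8 in culture supernatants measured from H. pylori-infected AGS cells pre-treated with compound at 2.5, 5.0 or 10.0 µM. Inhibition calculated against DMSO control-treated cells. Values are mean ± SD of at least three independent experiments.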

Data set [6] deals with Helicobacter pylori. Description: Antibacterial activity against Helicobacter pylori Hp 26695. The format is functional. The method in brief:
as §1

Data set [7] deals with Helicobacter pylori. Description: Inhibition of Helicobacter pylori invasion into human AGS cells at 10 uM after 6 hrs. The format is functional. The method in brief: as §2
Data set [8] relates to Helicobacter pylori. Description: Inhibition of Helicobacter pylori-induced inflammation in human AGS cells assessed as reduction of NF-kappaB activity at 10 uM after 6 hrs by luciferase reporter gene assay relative to control. The format is functional. The method in brief:
as §3
For orientation: Reporter assays use an easily measured gene product as a stand-in for the process of interest.

Data set [9] concerns Helicobacter pylori. The experiment in a line: Inhibition of Helicobacter pylori-induced inflammation in human AGS cells assessed as reduction of NF-kappaB activity after 6 hrs by luciferase reporter gene assay relative to control. The format is functional. The method in brief:
as §3

The test system of data set [10] is Helicobacter pylori. Description: Inhibition of Helicobacter pylori-induced inflammation in human AGS cells assessed as reduction of IL-8 production at 5 uM by ELISA. The format is functional. The method in brief: as §4
(ELISA stands for enzyme-linked immunosorbent assay.)

The next data set concerns AGS. The experiment in a line: Cytotoxicity against human AGS cells assessed as cell viability at 0.5 ug/ml by MTT assay. The format is cell-based. Conditions: in the assay text read “0.5 mg/ml” for “0.5 ug/ml”. The method in brief:
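MTT viability assay on AGS human gastric epithelial cells, run at 0.5 mg/ml, the top concentration used in the H. pylori growth test.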

Data set [11] has as its system Helicobacter pylori. Description: Inhibition of Helicobacter pylori invasion into human AGS cells at 5 uM after 6 hrs. The format is functional. The method in brief:
as §2

The test system of data set [12] is Helicobacter pylori. The experiment in a line: Inhibition of Helicobacter pylori-induced inflammation in human AGS cells assessed as reduction of IL-8 production at 2.5 uM by ELISA. Format: functional. The method in brief:
as §4

Data set [13] relates to Helicobacter pylori. Description: Inhibition of Helicobacter pylori adhesion into human AGS cells at 10 uM after 6 hrs. Format: functional. The method in brief:
as §2

Data set [14] concerns Helicobacter pylori. The experiment in a line: Inhibition of Helicobacter pylori adhesion into human AGS cells at 5 uM after 6 hrs. The format is functional. The method in brief:
as §2

Data set [15] has as its system Helicobacter pylori. The experiment in a line: Inhibition of sHelicobacter pylori adhesion into human AGS cells at 2.5 uM after 6 hrs. The format is functional. The method in brief:
as §2

Data set [16] relates to Helicobacter pylori. Description: Inhibition of Helicobacter pylori-induced inflammation in human AGS cells assessed as reduction of NF-kappaB activity at 5 uM after 6 hrs by luciferase reporter gene assay relative to control. The format is functional. The method in brief: as §3

From ChEMBL document CHEMBL1221347, “Identification of 3',4',5'-trimethoxychalcone analogues as potent inhibitors of Helicobacter pylori-induced inflammation in human gastric epithelial cells” (Bioorg Med Chem Lett, 2010) come the findings set out here.

≈ marks a conversion by molar mass, not a printed value. Calls of active or inactive are those of the source. Where only a bound is given, the exact number is not on record here.

With `CC[C@H]1OC(=O)[C@H](C)[C@@H](O[C@H]2C[C@@](C)(OC)[C@@H](O)[C@H](C)O2)[C@H](C)[C@@H](O[C@@H]2O[C@H](C)C[C@H](N(C)C)[C@H]2O)[C@](C)(OC)C[C@@H](C)C(=O)[C@H](C)[C@@H](O)[C@]1(C)O` [CLARITHROMYCIN], the MBC in the data set with Helicobacter pylori [1] worked out at 25 µM (≈ 18.7 µg/mL); against Helicobacter pylori [4], 50 µM (≈ 37.4 µg/mL); in the data set on Helicobacter pylori [6], 1.6 µM (≈ 1.2 µg/mL). For the same compound, the inhibition at 2.5 µM with Helicobacter pylori [2] was above 90%. Moreover, in the data set on Helicobacter pylori [3], the inhibition result is “inactive”. Besides, the inhibition at 10 µM with Helicobacter pylori [5] is 81.9%.
With `COc1ccc(/C=C/C(=O)c2cc(OC)c(OC)c(OC)c2)cc1`, the minimum bactericidal concentration (MBC) with Helicobacter pylori [1], against Helicobacter pylori [4] and against Helicobacter pylori [6] was 100 µM (≈ 32.8 µg/mL) throughout. The inhibition entry in the data set on Helicobacter pylori [7], with Helicobacter pylori [11], in the data set with Helicobacter pylori [13] and in the data set with Helicobacter pylori [14] was “Active” each time. The inhibition at 10 µM in the data set on Helicobacter pylori [8] is 66%; in the data set with Helicobacter pylori [5] it was 59.4%. Moreover, the inhibition result with Helicobacter pylori [2] was “inactive”. For the same compound, the inhibition entry in the data set with Helicobacter pylori [9] is “Dose-dependent effect”. Besides, the inhibition at 5 µM with Helicobacter pylori [10] is 23.4%. In the data set on AGS, the Activity result was “Non-toxic”. Besides, the inhibition at 2.5 µM with Helicobacter pylori [3] amounted to 14.7%; in the data set with Helicobacter pylori [12], 8%.
Take `COc1cccc(/C=C/C(=O)c2cc(OC)c(OC)c(OC)c2)c1OC`: the results for the MBC with Helicobacter pylori [1], in the data set on Helicobacter pylori [4] and in the data set with Helicobacter pylori [6] were 25 µM (≈ 8.96 µg/mL), 50 µM (≈ 17.9 µg/mL) and 25 µM (≈ 8.96 µg/mL), respectively. For the same compound, the inhibition result with Helicobacter pylori [7] and with Helicobacter pylori [11] was “Active” throughout. Further, the inhibition at 10 µM came out at 90.6% with Helicobacter pylori [8], 99.9% in the data set with Helicobacter pylori [13] and 87% in the data set on Helicobacter pylori [5]. Moreover, the inhibition entry in the data set on Helicobacter pylori [2] was “inactive”. Besides, the inhibition result in the data set with Helicobacter pylori [9] is “Dose-dependent effect”. The inhibition at 5 µM in the data set on Helicobacter pylori [10] is 65.2%; with Helicobacter pylori [14] it was 73.3%. Besides, in the data set on AGS, the Activity result is listed as “Non-toxic”. Also, the inhibition at 2.5 µM stood at 39.8% in the data set with Helicobacter pylori [3], 24.6% in the data set with Helicobacter pylori [12] and 66.6% with Helicobacter pylori [15].
`Cc1ncc([N+](=O)[O-])n1CCO` [METRONIDAZOLE]: the results for the MBC in the data set on Helicobacter pylori [1], in the data set with Helicobacter pylori [4] and with Helicobacter pylori [6] were 800 µM (≈ 137 µg/mL), 400 µM (≈ 68.5 µg/mL) and 25 µM (≈ 4.28 µg/mL), respectively. For the same compound, 2.5 µM produced 20% inhibition in the data set with Helicobacter pylori [2]. Moreover, the inhibition result with Helicobacter pylori [3] was “inactive”. Moreover, in the data set with Helicobacter pylori [5], the inhibition at 10 µM turned out to be 81.9%.
In the case of `COc1cc(/C=C/C(=O)c2cc(OC)c(OC)c(OC)c2)ccc1O`, the minimum bactericidal concentration (MBC) in the data set with Helicobacter pylori [1], with Helicobacter pylori [4] and in the data set with Helicobacter pylori [6] was 12.5 µM (≈ 4.3 µg/mL) in each case. Also, the inhibition at 10 µM with Helicobacter pylori [7] is 100%; in the data set with Helicobacter pylori [8], 99.9%. The inhibition at 2.5 µM in the data set on Helicobacter pylori [2] came to 57.6%; with Helicobacter pylori [3], 86.1%; with Helicobacter pylori [15] it was 88.2%. Moreover, the inhibition at 5 µM in the data set with Helicobacter pylori [16] is 98.6%; in the data set on Helicobacter pylori [11], 91%; in the data set with Helicobacter pylori [14] it was 98.8%. For the same compound, the inhibition result with Helicobacter pylori [9] was “Dose-dependent effect”. The Activity entry in the data set with AGS is “Non-toxic”.
With `CC1(C)S[C@@H]2[C@H](NC(=O)[C@H](N)c3ccc(O)cc3)C(=O)N2[C@H]1C(=O)O` [AMOXICILLIN], the minimal bactericidal concentration (MBC) in the data set on Helicobacter pylori [1], with Helicobacter pylori [4] and against Helicobacter pylori [6] was 12.5 µM (≈ 4.57 µg/mL) in each case. In the data set on Helicobacter pylori [2], the inhibition at 2.5 µM is above 90%. In addition, the inhibition entry in the data set with Helicobacter pylori [3] is “inactive”. The inhibition at 10 µM with Helicobacter pylori [5] came out at 81.9%.

The MBC is the smallest concentration meeting the test's criterion for killing. The low end stands for greater bactericidal potency, the high end for weaker bactericidal potency. As a reminder, the inhibition is the change of the read-out against control, counted positive when it falls.
